An excerpt weighted towards active compounds, which were near 4.6% of everything screened.
FAS-TE inh – inhibitors of human fatty acid synthase thioesterase domain. P49327. recombinant FAS-TE, OMFH fluorogenic substrate, fluorescence endpoint. inhibition, % at 15 µM. hit rate 0.67% among 360,000. AID 602261;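 active means compounds whose normalised, plate-corrected inhibition of enzyme fluorescence in the single-dose primary screen is 50% or more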;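 further: 0% = DMSO with enzyme and 100% = substrate without enzyme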
UCH37 inh – inhibitors of human deubiquitinating enzyme UCH37; Q9Y5K5; purified proteasome/UCH37, Ub-AMC cleavage fluorescence; inhibition, % (no concentration beside the values); hit rate 0.33% among 330,000;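 active means mean inhibition over replicate wells above about 20%, limit read from the data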;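 further: 0% = compound-free wells with enzyme and 100% = wells lacking proteasome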
Target sequence (Q9Y5K5 whole entry, looked up): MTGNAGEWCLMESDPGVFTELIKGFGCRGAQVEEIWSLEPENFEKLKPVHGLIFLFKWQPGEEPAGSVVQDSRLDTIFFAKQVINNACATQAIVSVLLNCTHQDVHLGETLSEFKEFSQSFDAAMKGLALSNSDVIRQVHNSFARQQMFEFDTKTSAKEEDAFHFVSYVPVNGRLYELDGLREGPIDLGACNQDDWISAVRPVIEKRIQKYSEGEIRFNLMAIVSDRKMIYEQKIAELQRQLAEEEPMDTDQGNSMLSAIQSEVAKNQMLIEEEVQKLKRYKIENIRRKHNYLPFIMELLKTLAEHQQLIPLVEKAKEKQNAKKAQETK
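Material: human UCH37 enzyme supplied as purified proteasome complex. Measure: % inhibition of Ub-AMC cleavage fluorescence. Medium: pH 7.4 Tris-HCl (50 mM) with ovalbumin, ATP-MgCl2, DTT. Times: 30 min preincubation with enzyme, 25 min cleavage at room temperature. Detection: AMC fluorescence intensity at 355/460 nm.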
Rtt109 HAT inh – inhibitors of Candida albicans Rtt109/Vps75 histone acetyltransferase | AID 540336 | purified Rtt109/Vps75, ThioGlo CoA-SH fluorescence, 4 h | hit rate 0.16% among 330,000 | inhibition, % at 34.9 µM;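 active means inhibition of at least 50% in every replicate; inconclusive means best replicate reaches 50% inhibition but some replicates fall short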
Target sequence (Q5AAJ8 whole entry, looked up): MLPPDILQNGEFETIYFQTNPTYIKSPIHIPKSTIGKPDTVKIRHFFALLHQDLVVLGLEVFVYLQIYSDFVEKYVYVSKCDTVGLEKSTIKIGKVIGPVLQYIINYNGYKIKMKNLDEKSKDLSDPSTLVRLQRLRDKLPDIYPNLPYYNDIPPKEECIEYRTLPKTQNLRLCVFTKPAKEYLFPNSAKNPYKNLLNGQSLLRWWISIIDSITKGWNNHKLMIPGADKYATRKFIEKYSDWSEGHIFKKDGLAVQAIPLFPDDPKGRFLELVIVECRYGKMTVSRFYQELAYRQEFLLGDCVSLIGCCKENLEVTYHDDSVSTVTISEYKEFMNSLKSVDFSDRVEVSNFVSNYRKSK
M18AAP inhibitor – blocks P. falciparum M18 aspartyl aminopeptidase | recombinant PfM18AAP, H-Glu-NHMec fluorogenic cleavage | inhibition, % at 7.35 µM | hit rate 1.2% among 290,000;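 active means inhibition above the campaign mean inhibition over all tested compounds plus 3 SD, cut at about 28% in these data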;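 further: 0% = plate median of test compound wells and 100% = 2 mM ZnCl2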
HDAC3 inhib – human HDAC3 inhibition | O15379 | recombinant HDAC3, fluorogenic peptide/trypsin coupled, fluorescence | inhibition, % at 8.3 µM | hit rate 0.15% among 320,000 | AID 2718; in the data active means inhibition above about 26%, passing the limit was not always enough; inconclusive means no clear call, values can overlap the other calls
ALR H2O2 inh – blocks human ALR sulfhydryl oxidase activity; purified ALR, DTT oxidation, H2O2 HRP-luminol luminescence; AID 485317; inhibition, % (concentration not given with the values); P55789; hit rate 3.8% among 290,000;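 active means mean replicate inhibition above about 79%, with every replicate also reaching it, limit read from the data; inconclusive means only one of the two criteria met; inactive means mean below limit and not every replicate reaching it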
* hit, by the source's call.

Results for Cc1ccc2nc(/C(C#N)=C\c3cc(O)ccc3[N+](=O)[O-])[nH]c2c1 ?
FAS-TE inh: 8; UCH37 inh: 3; Rtt109 HAT inh: -7; M18AAP inhibitor: 23; HDAC3 inhib: 8; ALR H2O2 inh: 98*

Results for CCOc1cccc(/C=C/c2cc(C(=O)O)c3ccccc3n2)c1OC ?
FAS-TE inh: -6; UCH37 inh: 6; Rtt109 HAT inh: 3; M18AAP inhibitor: 3; HDAC3 inhib: 8

How did CN(c1ccccc1)S(=O)(=O)c1ccc(C(=O)Nc2nnc(C3=COCCO3)o2)cc1 do in these assays?
FAS-TE inh: 11; UCH37 inh: 5; Rtt109 HAT inh: 3; M18AAP inhibitor: 8; HDAC3 inhib: 9; ALR H2O2 inh: 98*

How did S=c1[nH]nc(-c2n[nH]c3c2CCC3)n1N=C/C=C/c1ccco1 do in these assays?
UCH37 inh: 11

Results for CCNC(=O)N1c2ccc(OCC)cc2C(C)=CC1(C)C ?
FAS-TE inh: -3; UCH37 inh: -27; Rtt109 HAT inh: -3; M18AAP inhibitor: 10; HDAC3 inhib: inconclusive; ALR H2O2 inh: 88*

How did O=C(CN1C(=O)NC2(CCCCC2)C1=O)Nc1ccc(N2CCCCC2)cc1 do in these assays?
FAS-TE inh: -6; UCH37 inh: 0; Rtt109 HAT inh: 1; HDAC3 inhib: 2; ALR H2O2 inh: 93*

What do the screens show for `COc1ccc(-c2nn(CCC#N)cc2C=NO)cc1`?
UCH37 inh: 4

How did CCN1CCN(CCCNC(=O)CS(=O)(=O)Cc2nc(-c3cccc(OC)c3)oc2C)CC1 do in these assays?
FAS-TE inh: -1; UCH37 inh: 3; Rtt109 HAT inh: -4; M18AAP inhibitor: -7; HDAC3 inhib: 0; ALR H2O2 inh: 90*

What do the screens show for `Cc1ccc(C2(C)NC(=O)N(CC(=O)Nc3ccc(S(=O)(=O)Nc4nccs4)cc3)C2=O)cc1` (centres undefined)?
FAS-TE inh: -3; UCH37 inh: 1; Rtt109 HAT inh: 0; HDAC3 inhib: 4; ALR H2O2 inh: 96*

What do the screens show for `CC1CN(S(=O)(=O)c2ccc(C(=O)Nc3nnc(-c4ccco4)o3)cc2)CC(C)O1` (centres undefined)?
FAS-TE inh: -12; UCH37 inh: 7; Rtt109 HAT inh: 2; M18AAP inhibitor: 8; HDAC3 inhib: 1; ALR H2O2 inh: 87*

Results for O=C1C(Cl)=C(NS(=O)(=O)c2ccc([N+](=O)[O-])cc2)C(=O)c2ccccc21 ?
FAS-TE inh: 32; UCH37 inh: 24*; Rtt109 HAT inh: inconclusive; M18AAP inhibitor: 4; HDAC3 inhib: -1; ALR H2O2 inh: 0

How did O=C(Cn1cncn1)NN=Cc1ccccc1O do in these assays?
UCH37 inh: -29

Results for O=C(Nc1cccc(C(F)(F)F)c1)C(Sc1cccc[n+]1[O-])c1ccccc1 (centres undefined) ?
FAS-TE inh: -16; UCH37 inh: 1; Rtt109 HAT inh: 13; M18AAP inhibitor: -4; HDAC3 inhib: 1; ALR H2O2 inh: 78*

How did S=c1[nH]nc(-c2ccncc2)n1N=C/C=C/c1ccco1 do in these assays?
UCH37 inh: 15

Results for COc1ccc(C=NNS(=O)(=O)c2ccc(F)cc2)cc1COc1cc(F)ccc1[N+](=O)[O-] ?
UCH37 inh: 1

What do the screens show for `COC(=O)NN=Cc1ccc(OC/C=C/c2ccccc2)c(OC)c1`?
UCH37 inh: 3

How did CC(=O)NN=C(C)CC(=O)NC(C)(C)C do in these assays?
UCH37 inh: 0

How did CC(=NNC(=O)c1cccs1)c1c(O)cc(C)oc1=O do in these assays?
UCH37 inh: 5

What do the screens show for `Cc1ccccc1NS(=O)(=O)c1cccc2nonc12`?
FAS-TE inh: -2; UCH37 inh: 5; Rtt109 HAT inh: 4; M18AAP inhibitor: -1; HDAC3 inhib: -4; ALR H2O2 inh: 96*

What do the screens show for `NS(=O)(=O)c1ccc(CCNC(=O)CN2CCN(c3ccccc3F)CC2)cc1`?
FAS-TE inh: -10; UCH37 inh: 0; Rtt109 HAT inh: 5; M18AAP inhibitor: 2; HDAC3 inhib: 2; ALR H2O2 inh: -1

How did COc1ccc(OC)c(C=NN(C)c2ccccc2)c1 do in these assays?
UCH37 inh: 1

How did COc1ccc(NCc2nnc(SCC(=O)Nc3ccccc3)n2C)cc1 do in these assays?
FAS-TE inh: -8; UCH37 inh: 0; M18AAP inhibitor: 4; HDAC3 inhib: 1; ALR H2O2 inh: 94*

What do the screens show for `CC(=NN1CCN(C)CC1)c1ccc(OC(F)F)cc1`?
UCH37 inh: 5

What do the screens show for `O=[N+]([O-])c1cc(S(=O)(=O)Nc2ccccc2)ccc1N1CCN(c2ccc(O)cc2)CC1`?
FAS-TE inh: -18; UCH37 inh: 8; Rtt109 HAT inh: 2; M18AAP inhibitor: 30*

What do the screens show for `S=C(NCc1ccco1)N/N=C/c1ccncc1`?
FAS-TE inh: -3; Rtt109 HAT inh: -6; M18AAP inhibitor: 6; HDAC3 inhib: -2; ALR H2O2 inh: 7

How did CC(=NNC(=O)C(C)Sc1ccccc1)c1ccc([N+](=O)[O-])cc1 (centres undefined) do in these assays?
UCH37 inh: 5

How did O=C(CSCCc1ccccn1)Nc1ccccn1 do in these assays?
FAS-TE inh: -9; UCH37 inh: -2; Rtt109 HAT inh: -16; M18AAP inhibitor: 9; HDAC3 inhib: 11; ALR H2O2 inh: 98*

How did CC(C)CC(NC(=O)c1ccccc1)C(=O)OCC(=O)Nc1ccc(Br)cn1 (centres undefined) do in these assays?
FAS-TE inh: -5; UCH37 inh: 3; Rtt109 HAT inh: -2; M18AAP inhibitor: 8; HDAC3 inhib: 3; ALR H2O2 inh: 99*

What do the screens show for `CON=Cc1ccc(Oc2ccc([N+](=O)[O-])cc2[N+](=O)[O-])c(OC)c1`?
UCH37 inh: 2

How did CCOc1ccc(C=NNC(=O)Cc2csc(Nc3cccc(C(F)(F)F)c3)n2)c(OCC)c1 do in these assays?
UCH37 inh: 2

What do the screens show for `Cc1ccc(/C=N/n2c(C3CCCCC3)n[nH]c2=S)o1`?
FAS-TE inh: -2; Rtt109 HAT inh: 4; M18AAP inhibitor: 5; HDAC3 inhib: -4; ALR H2O2 inh: 97*

How did CCOC(=O)CSc1n[nH]c(NC(=O)c2cccc(C)c2)n1 do in these assays?
FAS-TE inh: 0; UCH37 inh: 4; Rtt109 HAT inh: -8; M18AAP inhibitor: 1; HDAC3 inhib: 90*; ALR H2O2 inh: 97*

Screens as filed in PubChem.
